Experimental data collected from several papers.
SLC6A2: Sodium-dependent noradrenaline transporter (SLC6A2, Homo sapiens, UniProt P23975)
MPO: Myeloperoxidase (MPO, Homo sapiens, UniProt P05164)
CASK: Peripheral plasma membrane protein CASK (CASK, Homo sapiens, UniProt O14936)

CCCCC[C@H](O)/C=C/[C@H]1C(=O)C[C@H](O)[C@@H]1C/C=C\CCCC(=O)O — Emax (Prostaglandin D2 receptor (PTGDR, Homo sapiens, UniProt Q13258); G protein activation, agonist, BRET): 101%
CCOC(=O)[C@@]12C[C@@H]1[C@@H](n1cnc3c(NCCCCc4ccccc4)nc(C#Cc4ccc(Cl)s4)nc31)[C@H](O)[C@@H]2O — inhibition (SLC6A2; ligand displacement, radioligand; 10 µM): 3%
COc1ccc2oc(-c3ccc4nc(N)oc4c3)c/c(=N\c3ccccc3NC(=O)CCN)c2c1 — remaining binding (Fibroblast growth factor receptor 1 (FGFR1, Homo sapiens, UniProt P11362, V561M); binding; 1 µM): 97%
O[C@@H]1[C@H](O)[C@@H]2C[C@@H]2[C@H]1n1cnc2c(NCCC3CC3)ncnc21 — inhibition (SLC6A2; transporter uptake, inhibitor, radiometric; HEK293; 10 µM): 0%
Cc1cc(O)c(-c2ccc([C@@H](C)CN(C)C)cc2)c2c1[nH]c(=O)c1sccc12 — inhibition (Extracellular serine/threonine protein kinase FAM20C (FAM20C, Homo sapiens, UniProt Q8IXL6); cell-free assay, inhibitor; 0.1 µM, lysate): -0.829%
COc1ccc(Cl)cc1-c1cc(=O)[nH]c(=S)n1CC(N)=O — remaining activity (MPO; enzyme activity, inhibitor; 10 µM): 2.31%
C1=C/COCc2cc(ccc2OCCN2CCCC2)Nc2nccc(n2)-c2cccc(c2)COC/1 — remaining binding (CASK; binding; 0.1 µM): 81%
NC/C(=C\F)COc1cccc(Cn2c(=S)[nH]c(=O)c3[nH]cnc32)c1 — inhibition (MPO; enzyme activity, inhibitor, fluorescence; 1.4 nM): 17.2%
CCOC(=O)[C@@]12C[C@@H]1[C@@H](n1cnc3c(NCc4cccc(Cl)c4)nc(I)nc31)[C@H](O)[C@@H]2O — inhibition (SLC6A2; ligand displacement, radioligand; 10 µM): 45%
CC(C)OCCn1c(=S)[nH]c(=O)c2[nH]ccc21 — remaining activity (MPO; enzyme activity, inhibitor; 0.3125 µM): 67.4%
CCCCC(=O)Nc1ccc(-c2ccc3ncn(CCC)c(=O)c3c2)cn1 — remaining binding (CASK; binding, competition with immobilised ligand; 0.5 µM): 100%
CC(=O)N[C@H](CCCNC(=N)N)C(=O)N[C@H]1CSSC[C@@H](C(N)=O)NC(=O)[C@H](Cc2c[nH]c3ccccc23)NC(=O)[C@H](CCCNC(=N)N)NC(=O)[C@@H](Cc2ccccc2)NC(=O)[C@H](Cc2c[nH]cn2)NC(=O)[C@H](CCC(=O)O)NC1=O — Emax (Melanocortin receptor 4 (MC4R, Homo sapiens, UniProt P32245); cAMP, agonist; CHO-K1): 100%
CSc1nc(NCCC2CC2)c2ncn([C@H]3[C@H](O)[C@H](O)[C@@H]4C[C@@H]43)c2n1 — inhibition (SLC6A2; ligand displacement, radioligand; 10 µM): 5%
